ChEMBL document CHEMBL4602615, “Upregulation of p53 through induction of MDM2 degradation: Amino acid prodrugs of anthraquinone analogs” (Bioorg Med Chem Lett, 2020)
Converted amounts (≈) assume the structure as drawn. The source made the active and inactive calls. The calls are words filed in the database; no cut-off is given here.

Legend:
[1] = Prodrug conversion in PBS buffer assessed as half life at pH 7.4 and 37 degC by HPLC analysis; type: physicochemical
[2] = Cytotoxicity against human EU1 cells assessed as reduction in cell viability by WST8 assay; type: functional, cell-based; conditions: EU-1
Summary of the method: (§1)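 WST-8 viability read-out in HeLa cells and in an in-house established wild-type p53 leukemia line (EU-1). IC50 derived from the concentration–response data.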

[3] = Aqueous solubility of compound in PBS buffer at pH 7.4 by HPLC analysis; type: physicochemical
HeLa = assay: Cytotoxicity against human HeLa cells assessed as reduction in cell viability by WST8 assay; type: functional, cell-based; summary of the method: as §1
[4] = Prodrug conversion assessed as porcine liver Esterase-mediated compound hydrolysis by measuring half life by HPLC analysis; type: ADME, Sus scrofa; conditions: pig, isolated protein
Summary of the method: (§2)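 Amino-acid ester prodrugs incubated with the hydrolytic enzyme in PBS, pH 7.4, at 37 °C. Release of parent anthraquinone monitored by HPLC, and half-life derived.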

[5] = Prodrug conversion assessed as porcine pancreas Kallikrein-mediated compound hydrolysis by measuring half life by HPLC analysis; type: ADME, Sus scrofa; conditions: pig; summary of the method: as §2
[6] = Prodrug conversion in cell culture media assessed as half life; type: physicochemical
[7] = target: E3 ubiquitin-protein ligase Mdm2 (Homo sapiens) (UniProt Q00987); assay: Induction of MDM2 degradation in human EU1 cells assessed as upregulation of p53 protein expression incubated for 15 hrs by Western blot analysis; type: cell-based
Summary of the method: (§3)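 EU-1 is an in-house established leukemia line carrying wild-type p53. Cells were exposed across a series of concentrations and incubation times, then lysed. MDM2 and p53 protein levels were read by Western blot.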

[8] = target: E3 ubiquitin-protein ligase Mdm2 (Homo sapiens) (UniProt Q00987); assay: Induction of MDM2 degradation in human EU1 cells assessed as upregulation of p53 protein expression at 1 uM incubated for 4 to 8 hrs by Western blot analysis; type: cell-based; summary of the method: as §3
[9] = target: E3 ubiquitin-protein ligase Mdm2 (Homo sapiens) (UniProt Q00987); assay: Induction of MDM2 degradation in human EU1 cells assessed as upregulation of p53 protein expression at 0.8 uM incubated for 15 hrs by Western blot analysis; type: cell-based; summary of the method: as §3
[10] = target: E3 ubiquitin-protein ligase Mdm2 (Homo sapiens) (UniProt Q00987); assay: Induction of MDM2 degradation in human EU1 cells assessed as downregulation of MDM2 protein expression at 0.8 uM incubated for 15 hrs by Western blot analysis; type: cell-based; summary of the method: as §3
[11] = target: E3 ubiquitin-protein ligase Mdm2 (Homo sapiens) (UniProt Q00987); assay: Induction of MDM2 degradation in human EU1 cells assessed as downregulation of MDM2 protein expression at 1 uM by Western blot analysis; type: cell-based; conditions: TDE = time-dependent effect; summary of the method: as §3
[12] = target: E3 ubiquitin-protein ligase Mdm2 (Homo sapiens) (UniProt Q00987); assay: Induction of MDM2 degradation in human EU1 cells assessed as upregulation of p53 protein expression at 1 uM by Western blot analysis; type: cell-based; conditions: TDE = time-dependent effect; summary of the method: as §3
[13] = target: E3 ubiquitin-protein ligase Mdm2 (Homo sapiens) (UniProt Q00987); assay: Induction of MDM2 degradation in human EU1 cells assessed as downregulation of MDM2 protein expression at 1 uM incubated for 4 to 16 hrs by Western blot analysis; type: cell-based; summary of the method: as §3
[14] = target: E3 ubiquitin-protein ligase Mdm2 (Homo sapiens) (UniProt Q00987); assay: Induction of MDM2 degradation in human EU1 cells assessed as downregulation of MDM2 protein expression incubated for 15 hrs by Western blot analysis; type: cell-based; summary of the method: as §3
[15] = Prodrug conversion in none-denaturated human EU1 cell lysates assessed as N-[4,5-bis(2-hydroxyethoxy)-9,10-dioxo-2-anthryl]-2-chloro-acetamide release measured within 15 mins by HPLC analysis; type: ADME, subcellular, Lysate; conditions: 0.25 h
Summary of the method: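 Prodrug incubated with non-denatured lysate of EU-1 cells, an in-house wild-type p53 leukemia line, to assess activation by cellular components. Read-out was cleavage of the amino acid ester bond releasing the parent anthraquinone, followed over time.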

[16] = PBS buffer, read-out: solubility

Sequence of E3 ubiquitin-protein ligase Mdm2 (Homo sapiens) (Q00987 whole entry, looked up): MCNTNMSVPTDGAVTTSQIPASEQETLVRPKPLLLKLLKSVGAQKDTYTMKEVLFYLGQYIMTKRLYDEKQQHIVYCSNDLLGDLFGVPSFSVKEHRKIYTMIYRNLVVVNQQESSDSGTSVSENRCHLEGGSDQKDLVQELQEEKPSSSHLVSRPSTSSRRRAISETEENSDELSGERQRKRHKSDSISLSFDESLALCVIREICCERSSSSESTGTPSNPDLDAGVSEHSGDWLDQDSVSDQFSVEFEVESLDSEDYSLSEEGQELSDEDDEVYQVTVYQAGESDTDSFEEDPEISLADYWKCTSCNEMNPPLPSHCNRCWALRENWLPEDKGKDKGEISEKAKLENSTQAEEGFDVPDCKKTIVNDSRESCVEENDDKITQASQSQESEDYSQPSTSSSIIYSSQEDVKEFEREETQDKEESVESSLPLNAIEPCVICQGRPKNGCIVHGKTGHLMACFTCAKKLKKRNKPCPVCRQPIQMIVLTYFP

Row | SMILES | t1/2 [1] [min] | IC50 [2] [µM] | solubility [3, 16] [mg/mL] | IC50 (HeLa) [µM] | t1/2 [4] [min] | t1/2 [5] [min] | t1/2 [6] [min] | solubility ([3]; buffer) [mg/mL] | Activity [7] | Activity [8] | Activity [9] | Activity [10] | Activity [11] | Activity [12] | Activity [13] | Activity [14] | Drug metabolism [15]
1 | Cl.N=C(N)NCCC[C@H](N)C(=O)OCCOc1cccc2c1C(=O)c1c(OCCOC(=O)[C@@H](N)CCCNC(=N)N)cc(NC(=O)CCl)cc1C2=O | 187.1 | 2.07 | > 100 | 13 | 63 | 0.2 | – | – | – | – | – | – | – | – | – | – | –
2 | CC[C@H](C)[C@H](N)C(=O)OCCOc1cccc2c1C(=O)c1c(OCCOC(=O)[C@@H](N)[C@@H](C)CC)cc(NC(=O)CCl)cc1C2=O.Cl | 154.5 | 1.14 | > 100 | 5.75 | 24.3 | 48.4 | – | – | – | – | – | – | – | – | – | – | –
3 | Cl.NCCCC[C@H](N)C(=O)OCCOc1cccc2c1C(=O)c1c(OCCOC(=O)[C@@H](N)CCCCN)cc(NC(=O)CCl)cc1C2=O | 140.8 | 1.28 | > 100 | 10.7 | 44.2 | 2.4 | – | – | – | – | – | – | – | – | – | – | –
4 | Cl.NC(=O)CC[C@H](N)C(=O)OCCOc1cccc2c1C(=O)c1c(OCCOC(=O)[C@@H](N)CCC(N)=O)cc(NC(=O)CCl)cc1C2=O | 137.1 | 1.45 | > 100 | 12.3 | 73 | 66.9 | – | – | – | – | – | – | – | – | – | – | –
5 | Cl.NCC(=O)OCCOc1cccc2c1C(=O)c1c(OCCOC(=O)CN)cc(NC(=O)CCl)cc1C2=O | 31.5 | 1.1 | > 100 | 3.66 | 10.1 | 35.9 | 19.3 | – | – | – | – | – | – | – | – | – | –
6 | CC(C)C[C@H](N)C(=O)OCCOc1cccc2c1C(=O)c1c(OCCOC(=O)[C@@H](N)CC(C)C)cc(NC(=O)CCl)cc1C2=O.Cl | 127.7 | 1.17 | > 100 | 2.8 | 2.5 | 39.6 | – | – | – | – | – | – | – | – | – | – | –
7 | O=C(CCl)Nc1cc(O)c2c(c1)C(=O)c1cccc(O)c1C2=O | – | – | – | – | – | – | – | 0.0085 (≈ 25.6 µM) | – | – | – | – | – | – | – | – | –
8 | O=C(CCl)Nc1cc(OCCO)c2c(c1)C(=O)c1cccc(OCCO)c1C2=O | – | 0.89 | – | 3.76 | – | – | – | 0.06 (≈ 143 µM) | Dose-dependent effect | Active | Active | Active | Tde | Tde | Active | Dose-dependent effect | –
9 | CSCC[C@H](N)C(=O)OCCOc1cccc2c1C(=O)c1c(OCCOC(=O)[C@@H](N)CCSC)cc(NC(=O)CCl)cc1C2=O.Cl | 44.8 | 1.24 | > 100 | 7.07 | 3.7 | 12 | – | – | – | – | – | – | – | – | – | – | –
10 | C[C@H](N)C(=O)OCCOc1cccc2c1C(=O)c1c(OCCOC(=O)[C@H](C)N)cc(NC(=O)CCl)cc1C2=O.Cl | 100.9 | 1.66 | > 100 | 8.21 | 6.2 | 24.7 | – | – | – | – | – | – | – | – | – | – | –
11 | Cl.N[C@@H](Cc1ccccc1)C(=O)OCCOc1cccc2c1C(=O)c1c(OCCOC(=O)[C@@H](N)Cc3ccccc3)cc(NC(=O)CCl)cc1C2=O | 73.7 | 1.23 | – | 5.64 | 1 | 6.5 | – | 703 | – | – | – | – | – | – | – | – | –
12 | Cl.N[C@@H](CCC(=O)O)C(=O)OCCOc1cccc2c1C(=O)c1c(OCCOC(=O)[C@@H](N)CCC(=O)O)cc(NC(=O)CCl)cc1C2=O | 268.6 | 3.21 | > 100 | 9.11 | 117.9 | 110 | 156.1 | – | – | – | – | – | – | – | – | – | –
13 | CC(C)[C@H](N)C(=O)OCCOc1cccc2c1C(=O)c1c(OCCOC(=O)[C@@H](N)C(C)C)cc(NC(=O)CCl)cc1C2=O.Cl | 147.7 | 1.08 | > 100 | 4.15 | 25.3 | 126.3 | – | – | – | – | – | – | – | – | – | – | Metabolite_Detected
14 | Cl.N[C@@H](Cc1ccc(O)cc1)C(=O)OCCOc1cccc2c1C(=O)c1c(OCCOC(=O)[C@@H](N)Cc3ccc(O)cc3)cc(NC(=O)CCl)cc1C2=O | 70.6 | 1.27 | > 100 | 5.4 | 1.7 | 6.5 | – | – | – | – | – | – | – | – | – | – | –
